How the values were obtained:
[1] = Cmax in rhesus monkey plasma at 202 ug administered via intranasal nebulization for 8 mins by LC-MS method; assay type: ADME, cell-free, Macaca mulatta; set-up: dose 202 ug, route nasal; conditions: inhaled or intranasal
Method in brief: (§1)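 Anesthetised male rhesus macaques (Telazol IM, propofol IV) inhaled drug in propylene glycol (low 120 μg/ml, high 6.15 mg/ml) by pediatric nebuliser and face mask for 8 min; dose was taken from nebuliser residue. Plasma (stored −80 C) was spiked with internal standard and extracted by solid-liquid extraction with ethyl acetate, then dried and redissolved in water/methanol/formic acid 70:30:0.1. It was measured in duplicate by C18 LC-MS/MS against a rhesus-plasma calibration. Recovery was about 86%.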

[2] = Tmax in rhesus monkey plasma at 202 ug administered via intranasal nebulization for 8 mins by LC-MS method; assay type: ADME, cell-free, Macaca mulatta; conditions: inhaled or intranasal
Method in brief: (§2)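 Four male rhesus macaques, 5 years old, 9–13 kg, under Telazol (4–5 mg/kg IM) then IV propofol. Dose in propylene glycol given by face mask from a pediatric nebulizer for 8 min. Lumbar CSF collected by passive drip at 60 and 120 min; blood-tinged CSF excluded. Plasma solid-phase extracted with ethyl acetate. LC-MS/MS in duplicate against an internal standard and a 0.8–10 pg/ml calibration curve. ke = (lnC1 − lnC2)/(t2 − t1), confirmed by semi-log regression; t1/2 = 0.693/ke.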

[3] = Cmax in rhesus monkey CSF at 202 ug administered via intranasal nebulization for 8 mins by LC-MS method; assay type: ADME, Macaca mulatta, Cerebrospinal fluid; set-up: dose 202 ug, route nasal; conditions: inhaled or intranasal
Method in brief: (§3)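 Four male rhesus macaques (5 yr, 9–13 kg) under IM Telazol, then IV propofol. Drug in propylene glycol (low 120 μg/ml, high 6.15 mg/ml) was aerosolised for 8 min by pediatric nebuliser through a face mask. Dose was taken from the nebuliser residue. Lumbar CSF was collected by passive drip at 60 and 120 min; blood-tinged samples were discarded. CSF was run unprocessed by LC-MS/MS in duplicate against an artificial-CSF calibration (0.8–10 pg/ml) with internal standard.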

[4] = Tmax in rhesus monkey CSF at 202 ug administered via intranasal nebulization for 8 mins by LC-MS method; assay type: ADME, Macaca mulatta, Cerebrospinal fluid; conditions: inhaled or intranasal; method in brief: as §2
[5] = Cmax in rhesus monkey plasma at 7690 ug administered via intranasal nebulization for 8 mins by LC-MS method; assay type: ADME, cell-free, Macaca mulatta; set-up: dose 7690 ug, route nasal; conditions: inhaled or intranasal; method in brief: as §1
[6] = Tmax in rhesus monkey plasma at 7690 ug administered via intranasal nebulization for 8 mins by LC-MS method; assay type: ADME, cell-free, Macaca mulatta; conditions: inhaled or intranasal; method in brief: as §2
[7] = Cmax in rhesus monkey CSF at 7690 ug administered via intranasal nebulization for 8 mins by LC-MS method; assay type: ADME, Macaca mulatta, Cerebrospinal fluid; set-up: dose 7690 ug, route nasal; conditions: inhaled or intranasal; method in brief: as §3
[8] = Tmax in rhesus monkey CSF at 7690 ug administered via intranasal nebulization for 8 mins by LC-MS method; assay type: ADME, Macaca mulatta, Cerebrospinal fluid; conditions: inhaled or intranasal; method in brief: as §2
[9] = Cmax in rhesus monkey plasma at 6150 ug, im by LC-MS method; assay type: ADME, organism-based, Macaca mulatta; set-up: dose 6150 ug, route intramuscular
Method in brief: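 Anesthetised male rhesus macaques (n=2; Telazol IM, propofol IV) received 6.15 mg in propylene glycol (6.15 mg/ml) injected into the inner thigh muscle. Plasma was spiked with internal standard and extracted by solid-liquid extraction with ethyl acetate, then redissolved in water/methanol/formic acid 70:30:0.1. It was quantified in duplicate by C18 LC-MS/MS against a rhesus-plasma calibration curve.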

[10] = Tmax in rhesus monkey plasma at 6150 ug, im by LC-MS method; assay type: ADME, organism-based, Macaca mulatta
Method in brief: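 Male rhesus macaques (5 yr, 9–13 kg), anaesthetised with Telazol IM then IV propofol drip, given 6.15 mg in propylene glycol (6.15 mg/ml) into inner thigh muscle (n=2). Plasma separated, stored −80 C, extracted by solid-liquid phase with ethyl acetate plus internal standard. LC-MS/MS (C18, water/methanol/formic acid) in duplicate against calibration curve in rhesus plasma; time of maximum plasma concentration taken.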

[11] = Cmax in rhesus monkey CSF at 1650 ug, im by LC-MS method; assay type: ADME, organism-based, Macaca mulatta, Cerebrospinal fluid; set-up: dose 1650 ug, route intramuscular
[12] = Elimination rate constant in rhesus monkey plasma at 202 to 7690 ug administered via intranasal nebulization for 8 mins by LC-MS method; assay type: ADME, cell-free, Macaca mulatta; conditions: inhaled or intranasal; method in brief: as §2
[13] = Half life in rhesus monkey plasma at 202 to 7690 ug administered via intranasal nebulization for 8 mins by LC-MS method; assay type: ADME, cell-free, Macaca mulatta; conditions: inhaled or intranasal; method in brief: as §2
[14] = Elimination rate constant in rhesus monkey CSF at 7690 ug administered via intranasal nebulization for 8 mins by LC-MS method; assay type: ADME, Macaca mulatta, Cerebrospinal fluid; conditions: in vivo, inhaled_or_intranasal; method in brief: as §2
[15] = Half life in rhesus monkey CSF at 7690 ug administered via intranasal nebulization for 8 mins by LC-MS method; assay type: ADME, Macaca mulatta, Cerebrospinal fluid; conditions: in vivo, inhaled_or_intranasal; method in brief: as §2
Rhesus monkey [16] = assay: Activity at OXTR in rhesus monkey assessed as concentration in CSF required to elicit behavioral effects at 7.69 mg administered via intranasal nebulization for 8 mins; assay type: functional, Macaca mulatta
Method in brief: (§4)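 Estimated OXTR-relevant CSF targets for male rhesus macaques. Values come from OT levels before and after aerosolized IN OT (24 IU) reported in earlier work. They assume a 10 ml total CSF volume and scale from the in vitro Ki, which was measured by displacing 2 nM [3H]OT.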

Rhesus monkey [17] = assay: In vivo antagonist activity at OXTR in rhesus monkey assessed as concentration in CSF required to displace endogenous oxytocin at 7.69 mg administered via intranasal nebulization for 8 mins; assay type: functional, Macaca mulatta; method in brief: as §4
Rhesus monkey [18] = assay: Activity at OXTR in rhesus monkey assessed as concentration in CSF required to elicit behavioral effects at 6.15, im; assay type: functional, Macaca mulatta; method in brief: as §4
Rhesus monkey [19] = assay: In vivo antagonist activity at OXTR in rhesus monkey assessed as concentration in CSF required to displace endogenous oxytocin at 6.15, im; assay type: functional, Macaca mulatta; method in brief: as §4
Brain = assay: Drug uptake in Sprague-Dawley rat brain at 126 to 295 uCi, iv administered as 30 mins bolus infusion after 15 to 90 mins by PET imaging method; assay type: ADME, organism-based; conditions: in vivo
[20] = Drug uptake in Sprague-Dawley rat skull at 126 to 295 uCi, iv administered as 30 mins bolus infusion after 15 to 90 mins by PET imaging method; assay type: ADME, organism-based; conditions: in vivo
[21] = Drug uptake in Sprague-Dawley rat muscle at 126 to 295 uCi, iv administered as 30 mins bolus infusion after 15 to 90 mins by PET imaging method; assay type: ADME, organism-based, Muscle tissue; conditions: in vivo
[22] = Drug uptake in Sprague-Dawley rat skull at 340 to 390 uCi, im up to 120 mins by PET imaging method; assay type: ADME, organism-based; conditions: in vivo, 2 h
Method in brief: (§5)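 Female Sprague-Dawley rats, 200–330 g, under 4–5% isoflurane in oxygen. [18F]tracer, 340–390 μCi in 100 μl, injected IM just above the knee of the hind leg. PET starting 15 min post injection, 2 h scan, with 7 min Co-57 transmission scan. Time-activity curves of mean nCi/cc, n=3.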

[23] = Drug uptake in Sprague-Dawley rat muscle at 340 to 390 uCi, im up to 120 mins by PET imaging method; assay type: ADME, organism-based, Muscle tissue; conditions: in vivo, 2 h; method in brief: as §5
Oxytocin receptor = target: T1, Oxytocin receptor (Homo sapiens, UniProt P30559); assay: Displacement of [3H]Oxytocin from human OXTR expressed in CHO cell membranes after 90 mins by liquid scintillation counting method
T1 sequence (P30559 whole entry): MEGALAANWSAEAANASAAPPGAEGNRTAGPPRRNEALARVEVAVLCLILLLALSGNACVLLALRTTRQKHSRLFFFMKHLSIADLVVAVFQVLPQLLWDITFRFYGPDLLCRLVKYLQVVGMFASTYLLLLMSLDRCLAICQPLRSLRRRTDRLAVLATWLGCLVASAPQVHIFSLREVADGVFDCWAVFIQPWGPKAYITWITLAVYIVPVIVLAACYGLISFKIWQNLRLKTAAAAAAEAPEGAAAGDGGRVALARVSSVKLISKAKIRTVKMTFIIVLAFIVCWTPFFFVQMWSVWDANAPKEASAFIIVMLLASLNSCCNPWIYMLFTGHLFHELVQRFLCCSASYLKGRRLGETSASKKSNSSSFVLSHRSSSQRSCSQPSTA

For `CS(=O)(=O)N1CCC(Oc2ccc(CC(=O)N3CCC(N4C(=O)CCc5ccccc54)CC3)c(OCCF)c2)CC1`, the Cmax [1] was 1.16 ng/mL, the Tmax [2] was 5 min and the Cmax [3] was 0.00736 ng/mL. For the same compound, the Tmax [4] was 2 h, the Cmax [5] was 156 ng/mL and the Tmax [6] was 0.25 h. The Cmax [7] was 0.0972 ng/mL, the Tmax [8] was 1 h and the Cmax [9] was 740 ng/mL. It also gave a Tmax [10] of 1 h, a Cmax [11] of 0.478 ng/mL and a k el at 8 min [12] of 0.0004 s⁻¹. It also gave a half-life [13] of 0.483 h, a Kel [14] of 0.007 min⁻¹ and a t1/2 [15] of 1.6 h. The Activity (Rhesus monkey [16]) was 24 pM, the Activity (Rhesus monkey [17]) was 56 pM and the Activity (Rhesus monkey [18]) was 24 pM. For the same compound, the Activity (Rhesus monkey [19]) was 56 pM.
For `CS(=O)(=O)N1CCC(Oc2ccc(CC(=O)N3CCC(N4C(=O)CCc5ccccc54)CC3)c(OCC[18F])c2)CC1`, the Drug uptake (Brain) was “Active”, the Drug uptake [20] was “Active” and the Drug uptake [21] was “Active”. The Drug uptake [22] was “Active” and the Drug uptake [23] was “Active”.
Compound `Cc1ccccc1N1CCN(S(=O)(=O)CC23CCC(CC2NC(=O)C(N)CCS(C)(=O)=O)C3(C)C)CC1` (stereo not given) has a Ki (Oxytocin receptor) of 17 nM.

Source: ChEMBL document CHEMBL4000173, “An evaluation of central penetration from a peripherally administered oxytocin receptor selective antagonist in nonhuman primates” (Bioorg Med Chem, 2017)
